According to ChEMBL document CHEMBL1141577, “Thiophene containing triarylmethanes as antitubercular agents” (2008):
Converted amounts (≈) assume the structure as drawn.

system: Mycobacterium tuberculosis; test: Antitubercular activity against Mycobacterium tuberculosis H37Rv by agar dilution method; assay type: functional
Method in brief: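 Twofold serial dilutions of compound incorporated into Middlebrook 7H11 agar with OADC supplement, in duplicate wells, at final 12.5, 6.25, 3.125 and 1.56 µg/mL. A known CFU of H37Rv culture was spread on the agar surface, and plates were incubated at 37 °C in 5% CO2. MIC was taken as the lowest concentration giving complete inhibition of colonies.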

| SMILES | MIC [µg/mL] |
| --- | --- |
| COc1ccc(C(c2cccs2)c2ccccc2OCCN2CCCCC2)cc1 (configuration not stated) | > 12.5 |
| COc1ccc(C(c2cccs2)c2ccccc2OCCN2CCCCCC2)cc1 (configuration not stated) | > 12.5 |
| COc1ccc(C(c2cccs2)c2ccccc2OCCN2CCCC2)cc1 (configuration not stated) | > 12.5 |
| CSc1ccc(C(c2ccc(O)cc2)c2cccs2)cc1 (configuration not stated) | > 12.5 |
| COc1cccc(C(c2ccc(O)cc2)c2cccs2)c1 (configuration not stated) | > 12.5 |
| COc1ccc(C(c2ccc(OCC(O)CN3CCN(Cc4ccccc4)CC3)cc2)c2cccs2)cc1 (configuration not stated) | > 12.5 |
| COc1ccc(C(c2ccc(OCC(O)CN3CCN(c4ccccn4)CC3)cc2)c2cccs2)cc1 (configuration not stated) | > 12.5 |
| COc1ccc(C(c2ccc(OCC(O)CNC3CCCCC3)cc2)c2cccs2)cc1 (configuration not stated) | 12.5 (≈ 27.7 µM) |
| COc1ccc(C(c2ccc(OCC(O)CN3CCCCC3)cc2)c2cccs2)cc1 (configuration not stated) | 12.5 (≈ 28.6 µM) |
| COc1ccc(C(c2ccc(OCC(O)CNCCc3ccc(OC)c(OC)c3)cc2)c2cccs2)cc1 (configuration not stated) | > 12.5 |
| Clc1ccc(C(c2ccc(OCCN3CCOCC3)cc2)c2cccs2)cc1 (configuration not stated) | 12.5 (≈ 30.2 µM) |
| CSc1ccc(C(c2ccc(OCCN3CCCCCC3)cc2)c2cccs2)cc1 (configuration not stated) | 3.12 (≈ 7.13 µM) |
| COc1ccc(C(c2ccc(OCCN3CCCCCC3)cc2)c2cccs2)cc1 (configuration not stated) | 12.5 (≈ 29.6 µM) |
| CCN(CC)CCOc1ccc(C(c2cccc(OC)c2)c2cccs2)cc1 (configuration not stated) | 3.12 (≈ 7.89 µM) |
| COc1cccc(C(c2ccc(OCCN(C)C)cc2)c2cccs2)c1 (configuration not stated) | 12.5 (≈ 34 µM) |
| COc1cccc(C(c2ccc(OCCN3CCCCCC3)cc2)c2cccs2)c1 (configuration not stated) | 3.12 (≈ 7.4 µM) |
| COc1ccc(C(c2ccc(OCCN(C)C)cc2)c2cccs2)cc1 (configuration not stated) | 12.5 (≈ 34 µM) |
| CSc1ccc(C(c2ccc(OCCN3CCOCC3)cc2)c2cccs2)cc1 (configuration not stated) | > 12.5 |
| COc1ccc(C(c2ccc(OCC(O)CN3CCCC3)cc2)c2cccs2)cc1 (configuration not stated) | > 12.5 |

| SMILES | MIC [µg/mL] |
| --- | --- |
| COc1ccc(C(c2ccc(OCC(O)CN3CCSCC3)cc2)c2cccs2)cc1 (configuration not stated) | > 12.5 |
| Oc1ccc(C(c2ccc(Cl)cc2)c2cccs2)cc1 (configuration not stated) | > 12.5 |
| COc1ccc(C(c2cccs2)c2ccccc2OCCN(C)C)cc1 (configuration not stated) | > 12.5 |
| COc1ccc(C(c2ccc(OCC(O)CN3CCN(C)CC3)cc2)c2cccs2)cc1 (configuration not stated) | > 12.5 |
| COc1ccc(C(c2ccc(OCC(O)CNCCCN3CCOCC3)cc2)c2cccs2)cc1 (configuration not stated) | > 12.5 |
| COc1ccc(C(c2ccc(OCCN3CCOCC3)cc2)c2cccs2)cc1 (configuration not stated) | > 12.5 |
| CCN(CC)CCOc1ccc(C(c2ccc(Cl)cc2)c2cccs2)cc1 (configuration not stated) | 3.12 (≈ 7.8 µM) |
| CCN(CC)CCOc1ccc(C(c2ccc(SC)cc2)c2cccs2)cc1 (configuration not stated) | 3.12 (≈ 7.58 µM) |
| CCN(CC)CCOc1ccccc1C(c1ccc(OC)cc1)c1cccs1 (configuration not stated) | > 12.5 |
| COc1ccc(C(c2ccc(O)cc2)c2cccs2)cc1 (configuration not stated) | 3.12 (≈ 10.5 µM) |
| CSc1ccc(C(c2ccc(OCCN(C)C)cc2)c2cccs2)cc1 (configuration not stated) | > 12.5 |
| CCN(CC)CCOc1ccc(C(c2ccc(OC)cc2)c2cccs2)cc1 (configuration not stated) | 6.25 (≈ 15.8 µM) |
| COc1cccc(C(c2ccc(OCCN3CCOCC3)cc2)c2cccs2)c1 (configuration not stated) | 12.5 (≈ 30.5 µM) |
| COc1ccc(C(c2ccc(OCC(O)CNCCCn3ccnc3)cc2)c2cccs2)cc1 (configuration not stated) | > 12.5 |
| CCN(CC)CCCNCC(O)COc1ccc(C(c2ccc(OC)cc2)c2cccs2)cc1 (configuration not stated) | > 12.5 |
| CN(C)CCOc1ccc(C(c2ccc(Cl)cc2)c2cccs2)cc1 (configuration not stated) | 6.25 (≈ 16.8 µM) |
| NNC(=O)c1ccncc1 [ISONIAZID] | 0.05 (≈ 0.365 µM) |
| CO[C@H]1/C=C/O[C@@]2(C)Oc3c(C)c(O)c4c(O)c(c(/C=N/N5CCN(C)CC5)c(O)c4c3C2=O)NC(=O)/C(C)=C\C=C\[C@H](C)[C@H](O)[C@@H](C)[C@@H](O)[C@@H](C)[C@H](OC(C)=O)[C@@H]1C [RIFAMPIN] | 0.1 (≈ 0.122 µM) |
